# Source: ChEMBL document CHEMBL4811274, “Epo-C12 inhibits peroxiredoxin 1 peroxidase activity” (Bioorg Med Chem, 2021)
# Active and inactive are the calls of the source. The calls are words filed in the database; no cut-off is given here.
# Key:
# BALL-1 [1] = experiment: Induction of apoptosis in human BALL-1 cells at 5 uM pretreated with GSH for 1.5 hrs followed by compound addition and measured after 24 hrs by annexin-V-FITC and PI staining based flow cytometry analysis; assay type: functional, cell-based
# Method in brief: (§1)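 BALL-1 cells (2×10⁵) pretreated 1.5 h at 37 °C with DMSO, 250 μM DTT, 1.5 mM GSH or 250 μM NAC, then ±5 μM compound for 24 h. Stained with annexin V-FITC (HEPES–NaOH/NaCl/CaCl2 buffer pH 7.4, 10 min), then 2 μg/mL PI; flow cytometry. Late apoptotic (annexin V+/PI+) percentage; octuplicate, mean ± SD, Tukey HSD.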
# BALL-1 [2] = experiment: Induction of ROS production in human BALL-1 cells incubated for 30 mins by DCFH-DA staining based flow cytometry analysis; assay type: functional, cell-based; details: dose 1-10 µM
# Method in brief: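 Cells (2×10⁵) loaded with 10 μM DCFH-DA for 10 min, then exposed to 1, 5 or 10 μM compound, DMSO vehicle, or 50 μM H2O2 for 30 min. Pellets resuspended in PBS; DCF fluorescence by flow cytometry (ex 488/em 530 nm). Fluorescence normalized to control; mean of two independent measurements, error as range.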
# BALL-1 [3] = experiment: Induction of apoptosis in human BALL-1 cells at 5 uM pretreated with DTT for 1.5 hrs followed by compound addition and measured after 24 hrs by annexin-V-FITC and PI staining based flow cytometry analysis; assay type: functional, cell-based; method in brief: as §1
# BALL-1 [4] = experiment: Induction of apoptosis in human BALL-1 cells at 5 uM pretreated with NAC for 1.5 hrs followed by compound addition and measured after 24 hrs by annexin-V-FITC and PI staining based flow cytometry analysis; assay type: functional, cell-based; method in brief: as §1
# BALL-1 [5] = experiment: Cytotoxicity against human BALL-1 cells assessed as reduction in cell viability incubated for 24 hrs by WST-8 assay; assay type: functional, cell-based; details: BALL-1, 24 h
# Method in brief: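 BALL-1 cells (RPMI 1640, 10% FBS, 37 °C, 5% CO2) seeded at 10,000 cells/well, exposed to a concentration range for 24 h, 0.1% DMSO. WST-8 reagent added, 2 h at 37 °C, absorbance 450 nm. Growth inhibition taken as sample/control absorbance ratio; IC50 reported as mean ± SD.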
# [6] = molecular target: Peroxiredoxin-1 (Homo sapiens) (UniProt Q06830); experiment: Retention of chaperone activity of oxidized Prx1 (unknown origin) assessed as decrease in heat-induced citrate synthase aggregation at 25 uM incubated for 20 mins by light scattering assay
# Chain of Peroxiredoxin-1 (Homo sapiens) (Q06830 whole entry, looked up): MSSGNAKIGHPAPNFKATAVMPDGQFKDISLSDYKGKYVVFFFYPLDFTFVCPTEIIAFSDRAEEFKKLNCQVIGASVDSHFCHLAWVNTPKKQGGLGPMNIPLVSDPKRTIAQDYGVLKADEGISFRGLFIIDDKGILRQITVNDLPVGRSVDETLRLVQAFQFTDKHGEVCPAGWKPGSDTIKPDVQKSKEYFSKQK
# [7] = molecular target: Peroxiredoxin-1 (Homo sapiens) (UniProt Q06830); experiment: Inhibition of recombinant Prx1 (unknown origin) assessed as reduction in peroxidase activity at 50 uM incubated for 30 mins followed by H2O2 addition and measured after 20 mins by PEROXsay assay kit method relative to control; values are per cent of control; details: time 50.0 min
# [8] = molecular target: Peroxiredoxin-1 (Homo sapiens) (UniProt Q06830); experiment: Binding affinity to recombinant wild type Prx1 (unknown origin) expressed in human HEK293T cells at 1 uM incubated for 20 hrs by Western blot analysis
Compound,Activity (BALL-1 [1]),Activity (BALL-1 [2]),Activity (BALL-1 [3]),Activity (BALL-1 [4]),IC50 (BALL-1 [5]) [µM],Activity [6],residual activity [7] [%],Activity [8]
CCCCCCCCCCCC(=O)[C@]12O[C@H]1C(C)(O)NC2=O (stereo partly specified),inactive,Dose-Dependent Effect,inactive,inactive,4.41,Active,56,–
CC1(O)NC(=O)[C@@]2(C(=O)CCCCCCCCCCCNC(=O)CCCC[C@@H]3SC[C@@H]4NC(=O)N[C@@H]43)O[C@@H]12 (stereo partly specified),–,–,–,–,–,–,–,Active
[O-][n+]1c(CBr)c(CBr)[n+]([O-])c2ccccc21,–,–,–,–,1.05,Active,33,–
